Cav32 inh: Cav3.2 calcium influx blockers – cell-based, Fluo-4 calcium fluorescence, FDSS, MLSMR library, primary screen. Voltage-dependent T-type calcium channel subunit alpha-1H (Homo sapiens), O95180. Cav3.2-expressing cells; hits give low values. B-score at 10 µM. 4% of 100,000 active. AID 449739, 2010;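 active means single-dose well whose peak fluorescence ratio is a statistical outlier from its plate by either plate-standardised score or position-corrected B-score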
CYP2C9 act: human CYP2C9 activators, primary screen, biochemical, luminescence; 1.4% of 96,000 active; recombinant CYP2C9, luciferin-H conversion; hits give high values; factor 1 = untreated enzyme, 0 = blocked; AID 1024, 2008; activation factor at 5 µM; Cytochrome P450 2C9 (Homo sapiens), P11712;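 active means activation factor of 2 or more for CYP2C9 at a 5 µM dose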;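 further: 0 = sulfaphenazole-blocked wells and 1 = vehicle-only wells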
CYP2C19 inhib: blockers of cytochrome P450 2C19 activity – biochemical, luminescence, ADME assay, primary screen | 21% of 96,000 active | AID 778, 2007 | inhibition, % at 5 µM | CYP2C19 Supersomes, luciferin-H EGE luminescence, 30 min;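 active means CYP2C19 inhibition above a set limit at 5 µM in the primary screen, cut at about 50% in these data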;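 further: plate controls were negative control wells for no effect and 2.5 mM tranylcypromine positive control for full effect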
CYP2C9 inh: blockers of cytochrome P450 2C9 activity – biochemical, luminescence, ADME assay, primary screen. P11712. CYP2C9 Supersomes, luciferin-H conversion. inhibition, % at 5 µM. 20% of 96,000 active;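 active means blocking of liver enzyme CYP2C9 beyond about 50% at 5 µM, limit read from the data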
Rev-RRE block: HIV-1 Rev-RRE binding inhibitors, primary screen, biochemical, FRET, protein-RNA interaction | 0.79% of 97,000 active | inhibition, % at 8 µM | Rev peptide-RRE RNA binding | P05866;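 active means inhibition above the screen-wide mean plus 3 SD, cut at about 35% in these data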;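 further: 0% = median DMSO wells and 100% = median Neomycin B control wells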
Target sequence (P05866 whole entry, looked up): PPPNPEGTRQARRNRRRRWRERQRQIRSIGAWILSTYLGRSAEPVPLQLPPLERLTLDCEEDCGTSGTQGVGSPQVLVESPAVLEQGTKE
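assay system = Cy5-tagged RRE RNA duplex with fluorescein-tagged Rev peptide | incubation = 5 + 15 min at 25 °C | also added = labelled Rev peptide | measure = % inhibition of FRET ratio versus controls | benchmarks = DMSO wells as 0% and neomycin B wells as 100% inhibition | measured by = FRET fluorescence readout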
CYP2C19 act: human CYP2C19 activators, primary screen, biochemical, luminescence; Cytochrome P450 2C19 (Homo sapiens), P33261; recombinant CYP2C19, luciferin-H EGE luminescence; hits give high values; 0 = fully inhibited enzyme, 1 = untreated enzyme; activation factor at 5 µM; 96,000 tested, under 10 active;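 active means activation factor of at least 2 at 5 µM in the primary screen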;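 further: 0 = wells with 2.5 mM tranylcypromine and 1 = vehicle-only wells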
Starred values were filed as active, the others as inactive; x = no result shown. The list is not random: actives were taken first. Their share in the collection is about 27%.

SMILES	Cav32 inh	CYP2C9 act	CYP2C19 inhib	CYP2C9 inh	Rev-RRE block	CYP2C19 act
CCC1Oc2ccccc2N(CC(=O)Nc2ccc(OC)cc2OC)C1=O (configuration not stated)	0.0051	0.5	45	45	8	0.6
O=C(O)Cn1c(CC(=O)N2CCCC2)nc2ccccc21	-1.1	0.7	6	27	4	0.9
CCCCCCNC(=O)Nc1ccccc1	-0.71	0.4	96*	56*	6	0
Cc1ccc(S(=O)(=O)N(CC(=O)NC2CCCCCC2)c2ccccc2F)cc1	0.15	0.6	9	39	13	0.9
CCc1ccc(N2CC(C(=O)Nc3ccccc3F)CC2=O)cc1 (configuration not stated)	-0.0068	0.2	46	82*	11	0.5
Cc1[nH]n(-c2ccc([N+](=O)[O-])cc2)c(=O)c1C=NCCN1CCN(C(=O)c2cccc(F)c2)CC1	-0.02	0.5	33	48	15	0.7
COc1cc(N2CN=c3s/c(=C\c4ccccn4)c(=O)n3C2)cc(OC)c1OC	-1.2	0.4	22	56*	x	0.8
O=C(/C=N/O)NCc1ccncc1	-8*	0.9	-3	11	4	1
COc1cccc(NC(=O)Cn2c(=O)oc3ccccc32)c1	0.96	0.6	68*	38	2	0.3
C=CCSc1nc(C)c(CC(=O)OCC(C)C)c(=O)[nH]1	0.23	0.7	47	30	x	0.5
O=C(CCn1nnc(-c2cccs2)n1)NCc1ccccc1Cl	-0.81	0.4	28	65*	3	0.7
CCCn1nnnc1SCC(=O)Nc1ccc(F)cc1	-0.85	0.8	96*	19	4	0
CCCn1c(SCC(=O)Nc2ccccc2N2CCCCC2)nc2c1c(=O)n(C)c(=O)n2C	-4.4*	0	79*	98*	0	0.2
CCOC(=O)C1=C(C)NC(=O)NC1c1ccc(OC)c(Cl)c1 (configuration not stated)	-0.085	0.7	13	32	x	0.9
CCOC(=O)C1CCN(C(=O)CN(Cc2ccc(Cl)cc2)S(C)(=O)=O)CC1	1.8	0.8	42	18	4	0.6
Cc1nc(-c2ccc(C(=O)N3CCOCC3)cc2)cs1	-0.67	1.1	16	-11	5	0.8
CCOc1ccc(C2/C(=C(/O)c3ccccc3)C(=O)C(=O)N2CCCN(C)C)cc1OC (configuration not stated)	x	x	x	x	3	x
CC1CN(S(=O)(=O)c2ccc(NC(=O)c3ccco3)cc2)CC(C)O1 (configuration not stated)	0.42	0.5	18	50	3	0.8
Cc1cc(NC(=O)COC(=O)C(Nc2ccc(C(F)(F)F)cc2Cl)C(C)C)no1 (configuration not stated)	-4.5*	0.5	57*	52*	22	0.4
CCOc1ccc(Br)cc1/C(C)=N\NC1=NCCN1	0.79	0.9	20	11	-13	0.8
CCSc1nnc(NC(=O)c2csc3c2CCC(C)C3)s1 (configuration not stated)	0.3	0.2	-20	82*	9	1.2
O=S(=O)(c1ccc(Br)s1)n1cccn1	0.74	1.5	7	-52	16	0.9
COc1cccc(/C(O)=C2/C(=O)C(=O)N(CCCN(C)C)C2c2cccc(Cl)c2)c1 (configuration not stated)	x	1.2	-27	-17	x	1.3
COc1ccc(CCNC(=O)C2CCN(S(=O)(=O)c3c(C)noc3C)CC2)cc1OC	0.12	1.3	-18	-26	0	1.2
COc1ccccc1NC(=O)NCCN1C(=O)C2C3C=CC(C3)C2C1=O (configuration not stated)	0.29	1	66*	3	0	0.3
SMILES	Cav32 inh	CYP2C9 act	CYP2C19 inhib	CYP2C9 inh	Rev-RRE block	CYP2C19 act
O=c1c2cc(N3CCOCC3)ccc2[nH]c(=S)n1Cc1ccco1	1.5	0.5	28	53*	x	0.7
Cc1nc(N)sc1-c1nnc(SCC(=O)Nc2nccs2)n1C	-0.095	0.7	27	34	-1	0.7
CCCNC(=O)N1CCN(c2nc(C(C)C)c3c(c2C#N)CC(C)(C)OC3)CC1	-0.96	0.2	87*	80*	0	0.1
COc1ccc(-c2noc(COc3ccc4ccccc4c3Br)n2)cc1OC	-0.7	0.8	49	24	10	0.5
O=C(C1CCCCC1)N1CCCC(c2nc(-c3ccc(F)cc3)no2)C1 (configuration not stated)	-1.2	0.5	31	48	9	0.7
CCc1cccc2c(C(=O)Cn3nnc(-c4ccc(OC)c(OC)c4)n3)c[nH]c12	x	0.4	71*	62*	-3	0.3

Screening results (PubChem)
